Screening results from PubChem BioAssay.
The list is not random: actives were taken first. Their share in the collection is about 1.6%.
HKDC1 inh: HKDC1 hexokinase inhibitors, primary screen, biochemical, fluorescence, uHTS | Q2TB90 | recombinant HKDC1, G6PDH/diaphorase resazurin coupled fluorescence | inhibition, % at 20 µM | 340,000 compounds, 0.16% hits | AID 493160, 2011;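 active means inhibition above about 35% when tested at 20 µM, limit read from the data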
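System: Recombinant HKDC1 hexokinase | Amount: HKDC1 at 5 µg/mL | Reagent: Glucose with 1 mM ATP | Doses: Single 20 µM dose | Incubation: Reaction time 90 min, room temperature, protected from light | Signal: Coupled resazurin fluorescence, excitation 525 nm, emission 613 nm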
TDP2 absorb: human TDP2 enzyme inhibitors, primary screen, biochemical, epi absorbance, recombinant enzyme. Tyrosyl-DNA phosphodiesterase 2 (Homo sapiens), O95551. T5PNP hydrolysis, p-nitrophenol absorbance 415 nm. inhibition, % at 12.8 µM. 370,000 compounds, 0.34% hits. AID 720702, 2013;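 active means inhibition above the mean of all tested compounds plus 3 SD, set per campaign, cut at about 25% in these data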
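Material: recombinant human TDP2; quantity: TDP2 enzyme at 120 nM final; medium: Tris-HCl pH 7.5 with MgCl2; compound: single concentration, 12.8 µM nominal, with 1% DMSO; incubation: 2 h enzyme incubation at 37 °C; signal: epi absorbance; measure: percent inhibition; benchmarks: high control without enzyme, low control DMSO plus TDP2; repeats: singlicate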
GSTO1 counter: inhibitors of recombinant GSTO1, primary screen, counter-screen for RBBP9 inhibitor project, biochemical, fluorescence polarization | Glutathione S-transferase omega-1 (Homo sapiens), P78417 | AID 1974, 2009 | 300,000 compounds, 1.1% hits | inhibition, % at 5.96 µM | activity-based probe fluorescence polarization;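 active means inhibition above the campaign mean inhibition plus 3 SD, cut at about 35% in these data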
UCH37 inh: inhibitors of human UCH37 deubiquitinase, primary screen, biochemical, Ub-AMC cleavage, fluorescence; Ubiquitin carboxyl-terminal hydrolase isozyme L5 (Homo sapiens), Q9Y5K5; purified proteasome/UCH37; inhibition, % (concentration not given with the values); 330,000 compounds, 0.33% hits; AID 588478, 2011;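 active means mean inhibition over replicate wells above about 20%, limit read from the data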
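Reagent: Ub-AMC substrate; assay system: Proteasome-associated human UCH37 deubiquitinase; controls: no-proteasome and no-compound wells; read-out: % inhibition of Ub-AMC cleavage fluorescence; timing: 30 min preincubation with enzyme, 25 min cleavage at room temperature; signal: AMC fluorescence from Ub-AMC cleavage, excitation 355 nm, emission 460 nm; buffer or medium: Tris-HCl pH 7.4 plus ovalbumin, ATP-MgCl2, DTT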
PAD4 FP inh: human PAD4 inhibitors, primary screen, biochemical, fluorescence polarization, 1536-well format | 330,000 compounds, 0.41% hits | recombinant PAD4, RCA probe fluorescence polarization | inhibition, % at 6.36 µM | Protein-arginine deiminase type-4 (Homo sapiens), Q9UM07;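 active means percent inhibition above a cutoff equal to the mean of all tested compounds plus 3 SD, cut at about 15% in these data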
CTSL1 counter: Fasciola hepatica cathepsin L1 inhibitors, primary screen, counter-screen for PFM18AAP inhibitor project, biochemical, QFRET, fluorogenic peptide substrate. inhibition, % at 5.96 µM. AID 1906, 2009. 300,000 compounds, 0.49% hits. recombinant F. hepatica cathepsin L1, Z-Leu-Arg-MCA fluorescence;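 active means inhibition above the mean of all tested compounds plus 3 SD, set per screening campaign, cut at about 17% in these data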
PAD4 confirm: human PAD4 inhibitors, confirmation, biochemical, fluorescence polarization; 1,200 compounds, 28% hits; recombinant PAD4, RCA probe fluorescence polarization; inhibition, % at 6.36 µM; shares compounds with PAD4 FP inh; AID 488796, 2010;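 active means mean inhibition across replicates above the hit cutoff set by the earlier primary screen, cut at about 15% in these data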;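 further: inhibitors block active-site labeling by the probe so polarization falls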
HKDC1 act conf2: HKDC1 hexokinase activators, confirmation, biochemical, single concentration | 740 compounds, 14% hits | inhibition, % at 20 µM | shares compounds with HKDC1 inh | recombinant HKDC1, G6PDH/diaphorase resazurin fluorescence; active compounds read low;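 active means inhibition at or below a set negative limit, negative inhibition meaning the enzyme was activated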
Numbers stand for hits.

Cc1[nH]c2ccccc2c1CCNC(=O)c1ccc2c(c1[N+](=O)[O-])C(=O)c1ccccc1C2=O was read as HKDC1 inh inactive, TDP2 absorb inactive, GSTO1 counter inactive, PAD4 FP inh inactive and CTSL1 counter inactive.
Screening COc1ccc(OCc2ccc(C=NNC(=O)c3sccc3C)o2)cc1 returned UCH37 inh inactive.
Screening Cc1ccc(NC(=O)c2ccc(=O)[nH]n2)cc1S(=O)(=O)Nc1ccc(SC(F)F)cc1 returned HKDC1 inh inactive, TDP2 absorb inactive, UCH37 inh inactive, PAD4 FP inh 22.2 and PAD4 confirm inactive.
Screening Cn1c(CN2CCOCC2)nnc1SCC(=O)Nc1ccc2c(c1)OCCO2 returned HKDC1 inh inactive, TDP2 absorb inactive, GSTO1 counter inactive, UCH37 inh inactive, PAD4 FP inh 42.2, CTSL1 counter inactive and PAD4 confirm inactive.
CC(=O)Nc1ccc(C(C)=NNC(=O)CN(c2ccccc2Br)S(C)(=O)=O)cc1 was read as UCH37 inh inactive.
CCC(=O)Nc1ccccc1C(=O)C(=O)Nc1ccccc1 was read as HKDC1 inh inactive, TDP2 absorb inactive, GSTO1 counter inactive, UCH37 inh inactive, PAD4 FP inh 20, CTSL1 counter inactive and PAD4 confirm inactive.
COc1ccc(C2=NNC(=Nc3cc(S(=O)(=O)N(C)C)ccc3C)SC2)c(OC)c1 was read as HKDC1 inh inactive, TDP2 absorb inactive, GSTO1 counter inactive, UCH37 inh inactive, PAD4 FP inh 18, CTSL1 counter inactive, PAD4 confirm inactive and HKDC1 act conf2 -120.
`Cc1csc(NN=Cc2ccc([N+](=O)[O-])cc2)n1` gave UCH37 inh inactive.
CCOC(=O)c1ccc(S(=O)(=O)Nc2nc3cc(S(=O)(=O)NC4=NCCCCC4)ccc3s2)cc1 was read as HKDC1 inh inactive, TDP2 absorb inactive, GSTO1 counter inactive, UCH37 inh inactive, PAD4 FP inh 29, CTSL1 counter inactive and PAD4 confirm 26.
CCOc1ccc(C2CC(c3cccc(C)c3)n3ncnc3N2)cc1 (centres undefined) was read as HKDC1 inh inactive, TDP2 absorb inactive, GSTO1 counter inactive, UCH37 inh inactive, PAD4 FP inh inactive and CTSL1 counter inactive.
For O=C(c1ccc(Cl)c(S(=O)(=O)N2CCOCC2)c1)N1CCCC1 the results were HKDC1 inh inactive, TDP2 absorb inactive, GSTO1 counter inactive, UCH37 inh inactive, PAD4 FP inh 15.8, CTSL1 counter inactive and PAD4 confirm inactive.
O=C(NN=Cc1c[nH]c2ccccc12)c1sc2ccccc2c1Cl was read as UCH37 inh inactive.
Screening COc1cc(SC#N)ccc1N=Cc1c(C)[nH]n(-c2ccc(Cl)cc2)c1=O returned HKDC1 inh inactive, TDP2 absorb inactive, GSTO1 counter inactive, UCH37 inh inactive, PAD4 FP inh 30, CTSL1 counter inactive, PAD4 confirm 37 and HKDC1 act conf2 -38.
`CCN(CC)c1ccc2c(c1)oc(=O)c1c(Cl)cc(=O)oc12` gave HKDC1 inh 48.6, GSTO1 counter inactive, UCH37 inh inactive, PAD4 FP inh 25.8, CTSL1 counter inactive, PAD4 confirm 19.1 and HKDC1 act conf2 inactive.
Clc1ccc(CON=C2CCCc3nonc32)cc1 was read as UCH37 inh inactive.
CC(=NNC(=O)c1ccc(O)cc1)c1ccc(N2CCOCC2)cc1 was read as UCH37 inh inactive.
